The test system of experiment [1] is K562. Put plainly: Induction of apoptosis in human K562 cells assessed as early apoptotic cells at 30 nM after 12 hrs by Annexin V-FITC/propidium iodide staining-based flow cytometric analysis (reference value: 1.9%). The class given is functional.
The test system of experiment [2] is K562. Put plainly: Induction of apoptosis in human K562 cells assessed as early apoptotic cells at 300 nM after 24 hrs by Annexin V-FITC/propidium iodide staining-based flow cytometric analysis (reference value: 2.2%). The class given is functional. On the technique in general: Flow cytometry measures light scatter and fluorescence of single cells or particles in a stream.

The test system of another experiment is HepG2. Put plainly: Antiproliferative activity against human HepG2 cells after 48 hrs by MTT assay. The class given is functional, cell-based. As to conditions: HepG2, 48 h.
Experiment [3] has as its system K562. Nature of the experiment: Induction of apoptosis in human K562 cells assessed as early apoptotic cells at 300 nM after 6 hrs by Annexin V-FITC/propidium iodide staining-based flow cytometric analysis (reference value: 2.2%). The class given is functional.
In experiment [4] the test system is K562. Put plainly: Induction of apoptosis in human K562 cells assessed as viable cells at 30 nM after 6 hrs by Annexin V-FITC/propidium iodide staining-based flow cytometric analysis (reference value: 95.8%). The class given is functional. The note with it: K562, 6 h, read-out: Activity.
The subject of experiment [5] is K562. Nature of the experiment: Antiproliferative activity against human K562 cells after 48 hrs by MTT assay. It counts as functional, cell-based. As to conditions: K562, 48 h. The procedure, abridged:
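MTT assay on K562 cells (RPMI-1640, 10% FBS) plated at 5 × 10^4 cells/ml for 2 h, then exposed to 10–100,000 nM compound for 48 h. MTT (5 mg/mL stock) added for 4 h before absorbance read. Viability normalized to DMSO controls (100%); IC50 from nonlinear regression, three independent assays.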
In general terms: Tetrazolium dyes change colour on reduction, which living cells bring about.

Experiment [6] relates to K562. Put plainly: Induction of apoptosis in human K562 cells assessed as late apoptotic cells at 300 nM after 48 hrs by Annexin V-FITC/propidium iodide staining-based flow cytometric analysis (reference value: 2.1%). The class given is functional.
Experiment [7] concerns K562. Put plainly: Induction of apoptosis in human K562 cells assessed as viable cells at 300 nM after 12 hrs by Annexin V-FITC/propidium iodide staining-based flow cytometric analysis (reference value: 95.6%). The note with it: K562, 12 h, read-out: Activity. The class given is functional.
The subject of experiment [8] is K562. Put plainly: Induction of apoptosis in human K562 cells assessed as late apoptotic cells at 30 nM after 12 hrs by Annexin V-FITC/propidium iodide staining-based flow cytometric analysis (reference value: 2.2%). It counts as functional.
The test system of experiment [9] is K562. Nature of the experiment: Induction of apoptosis in human K562 cells assessed as late apoptotic cells at 300 nM after 6 hrs by Annexin V-FITC/propidium iodide staining-based flow cytometric analysis (reference value: 2.1%). It counts as functional.
Experiment [10] deals with K562. Put plainly: Induction of apoptosis in human K562 cells assessed as late apoptotic cells at 30 nM after 48 hrs by Annexin V-FITC/propidium iodide staining-based flow cytometric analysis (reference value: 2.2%). It counts as functional.
Experiment [11] has as its system K562. Put plainly: Induction of morphological changes in human K562 cells assessed as cell shrinkage at 30 nM after 24 hrs. It counts as functional, cell-based. An outline of the steps: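 K562 cells kept in RPMI-1640 with 10% FBS, 2.05 mM glutamine and penicillin/streptomycin at 37 °C, 5% CO2. Exposed to 30 nM drug alongside DMSO-treated controls. Cell morphology examined by microscopy.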

pIC50: −log10 of the molar value. Active and inactive are the calls of the source. No cut-off for these calls is given here.

Usually pIC50 stands for the negative decadic logarithm of the IC50, by convention in mol/L. Low readings indicate a high IC50, high ones a low IC50. Turning to `COc1ccc(CN2C(=O)C(=O)c3cc(-c4ccc(OC)cc4)ccc32)cc1`, the Activity in the experiment on K562 [1] amounted to 3.1%; in the experiment on K562 [2] it was 12.4%; with K562 [3], 2.4%; in the experiment on K562 [6] it was 10%; in the experiment with K562 [8], 4%; in the experiment with K562 [9], 3.8%. In addition, in the experiment with K562 [10], the Activity came out at 21.1%. Also, the results for the negative logarithm of the IC50 (pIC50) with HepG2 and with K562 [5] were 7.30 and 7.52, respectively. In addition, the viability at 0.03 µM in the experiment with K562 [4] was determined as 94.4%. Besides, the viability at 0.3 µM in the experiment on K562 [7] worked out at 88.1%. Further, the result in the experiment with K562 [11] was Active.

The record behind these values is ChEMBL document CHEMBL4270578, “Synthesis and cytotoxic studies of novel 5-phenylisatin derivatives and their anti-migration and anti-angiogenic evaluation” (Eur J Med Chem, 2018).
